According to ChEMBL document CHEMBL3132834, “Synthesis and biological activity of NOSH-naproxen (AVT-219) and NOSH-sulindac (AVT-18A) as potent anti-inflammatory agents with chemotherapeutic potential” (Medchemcomm, 2013):

Tests used:
HT-29 [1] = assay: Cytotoxicity against human HT-29 cells assessed as growth inhibition after 24 hrs by MTT assay; assay type: functional, cell-based; conditions: for IC50: HT-29, 24 h
Method in brief: (§1)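 Cells grown in 10% FCS medium: HT-29 in McCoy 5A; MCF-7 and BxPC-3 in DMEM. 50,000 cells/well exposed to a range of concentrations for 24 h. MTT added for 2 h at 37°C, formazan dissolved in 10% SDS/0.01 M HCl, A570 read. IC₅₀ from cell numbers; mean ± S.E.M. of 5–7 experiments in triplicate. Ratios are parent IC₅₀ over hybrid IC₅₀.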

HT-29 [2] = assay: Induction of human HT-29 cells assessed as assessed as early apoptotic cells at IC50 concentration after 3 hrs by propidium iodide staining-based flow cytometric analysis; assay type: functional
[3] = Cytotoxicity against human IMR90 cells assessed as growth inhibition after 24 hrs by MTT assay; assay type: cell-based; conditions: IMR-90, 24 h
Method in brief: (§2)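 Normal human cells: IMR-90 lung fibroblasts in EMEM with 10% heat-inactivated FCS and 2 mmol/L L-glutamine; primary pancreatic epithelial ACBRI 515 in serum-free medium with attachment factor; HMEpC in mammary epithelial growth medium. Exposed to a range of concentrations for 24 h; IC₅₀ from cell numbers. Mean ± SEM of 3 experiments in duplicate.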

Rattus norvegicus [4] = assay: Antiinflammatory activity in Wistar rat assessed as inhibition of carrageenan-induced paw volume at 188 mg/kg through gavage administered 1 hr prior to carrageenan-challenge measured after 4 hrs (reference value: 1.1 +/- 0.1 mL); assay type: functional
[5] = Selectivity ratio of IC50 for human Jurkat cells to IC50 for human IMR90 cells; assay type: ADME, cell-based; conditions: Jurkat cells versus IMR90 cells, read-out: Ratio IC50
BXPC-3 [6] = assay: (§3) Cytotoxicity against human BxPC3 cells assessed as growth inhibition after 24 hrs by MTT assay; assay type: functional, cell-based; method in brief: as §1
[7] = as §3; assay type: functional, cell-based; conditions: BXPC-3, 24 h; method in brief: as §1
[8] = Selectivity ratio of IC50 for human MCF7 cells to IC50 for human HMEpC cells; assay type: ADME, cell-based; conditions: MCF7 cells versus HMEpC cells, read-out: Ratio IC50
[9] = Selectivity ratio of IC50 for human BxPC3 cells to IC50 for human IMR90 cells; assay type: ADME, cell-based, IMR-90; conditions: BxPC3 cells versus IMR90 cells, read-out: Ratio IC50
HT-29 [10] = assay: Induction of human HT-29 cells assessed as assessed as early apoptotic cells at IC50 concentration after 6 hrs by propidium iodide staining-based flow cytometric analysis; assay type: functional
BXPC-3 [11] = assay: Ratio of naproxen IC50 to compound IC50 for human BxPC3 cells after 24 hrs by MTT assay; assay type: functional
Serum [12] = assay: Prodrug conversion in carrageenan-induced Wistar rat model assessed as sulfide species in serum at 188 mg/kg through gavage administered 1 hr prior to carrageenan-challenge; assay type: ADME, organism-based; design: dose 188 mg/kg; conditions: in vivo, po
Method in brief: (§4)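 Blood taken at the end of the carrageenan edema study from gavage-dosed rats (3 per group). Sulfide measured by the methylene blue method: plasma mixed with zinc acetate, trichloroacetic acid, N,N-dimethyl-p-phenylenediamine and FeCl₃ in 7.2M HCl, A670 read after 15 min. Run in duplicate against a NaHS calibration curve (1-250 μM). The read-out is total H₂S + HS⁻ + S²⁻.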

HT-29 [13] = assay: Antiproliferative activity against human HT-29 cells assessed as reduction in PCNA expression at IC50 concentration; assay type: functional, cell-based; conditions: TDE = time-dependent effect
[14] = Selectivity ratio of IC50 for human MCF7 cells to IC50 for human IMR90 cells; assay type: ADME, cell-based, IMR-90; conditions: MCF7 cells versus IMR90 cells, read-out: Ratio IC50
[15] = Selectivity ratio of IC50 for human BxPC3 cells to IC50 for human ACBRI 515 cells; assay type: ADME, cell-based, BXPC-3; conditions: BxPC3 cells versus ACBRI 515 cells, read-out: Ratio IC50
[16] = Selectivity ratio of IC50 for human HT-29 cells to IC50 for human IMR90 cells; assay type: ADME, cell-based; conditions: HT-29 cells versus IMR90 cells, read-out: Ratio IC50
[17] = Cytotoxicity against human HMEpC cells assessed as growth inhibition after 24 hrs by MTT assay; assay type: cell-based; method in brief: as §2
Rattus norvegicus [18] = assay: Antiinflammatory activity in carrageenan-induced Wistar rat model assessed as inhibition of PGE2 level at 188 mg/kg through gavage administered 1 hr prior to carrageenan-challenge measured after 4 hrs (reference value: 95 +/- 7 pg/mL); assay type: functional
MCF7 = assay: Cytotoxicity against human MCF7 cells assessed as growth inhibition after 24 hrs by MTT assay; assay type: functional, cell-based; conditions: for IC50: MCF7, 24 h; method in brief: as §1
[19] = Cytotoxicity against human ACBRI 515 cells assessed as growth inhibition after 24 hrs by MTT assay; assay type: cell-based; conditions: ACBRI-515, 24 h; method in brief: as §2
HT-29 [20] = assay: Cell cycle arrest in human HT-29 cells assessed as accumulation at sub G2/M phase at IC50 concentration after 24 hrs by propidium iodide staining-based flow cytometric analysis (reference value: 28.7 +/- 2.1%); assay type: functional
HT-29 [21] = assay: Cell cycle arrest in human HT-29 cells assessed as accumulation at G0/G1 phase at IC50 concentration after 24 hrs by propidium iodide staining-based flow cytometric analysis (reference value: 42.2 +/- 4%); assay type: functional
HT-29 [22] = assay: Induction of human HT-29 cells assessed as assessed as early apoptotic cells at IC50 concentration after 24 hrs by propidium iodide staining-based flow cytometric analysis; assay type: functional
HT-29 [23] = assay: Antiproliferative activity against human HT-29 cells assessed as reduction in PCNA expression at IC50 concentration after 24 hrs; assay type: functional
Jurkat [24] = assay: Cytotoxicity against human Jurkat cells assessed as growth inhibition after 24 hrs by MTT assay; assay type: functional, cell-based
Method in brief: (§5)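 30,000 cells/well added to serially diluted compounds in V-bottom plates, 24 h at 37°C in 5% CO₂. MTT (1.1 mg/mL) added for 4 h more, formazan dissolved in DMSO, A570 read. IC₅₀ from 5–7 experiments in triplicate; ratio is parent IC₅₀ over hybrid IC₅₀.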

HT-29 [25] = assay: Induction of human HT-29 cells assessed as assessed as early apoptotic cells at IC50 concentration after 12 hrs by propidium iodide staining-based flow cytometric analysis; assay type: functional
HT-29 [26] = assay: Cell cycle arrest in human HT-29 cells assessed as accumulation at S phase at IC50 concentration after 24 hrs by propidium iodide staining-based flow cytometric analysis (reference value: 29.2 +/- 3.3%); assay type: functional
Serum [27] = assay: Prodrug conversion in carrageenan-induced Wistar rat model assessed as sulfide species in serum at 200 mg/kg through gavage administered 1 hr prior to carrageenan-challenge; assay type: ADME, organism-based; design: dose 200 mg/kg; conditions: in vivo, po; method in brief: as §4
Rattus norvegicus [28] = assay: Antiinflammatory activity in carrageenan-induced Wistar rat model assessed as inhibition of PGE2 level at 200 mg/kg through gavage administered 1 hr prior to carrageenan-challenge measured after 4 hrs (reference value: 95 +/- 7 pg/mL); assay type: functional
Rattus norvegicus [29] = assay: Antiinflammatory activity in Wistar rat assessed as inhibition of carrageenan-induced paw volume at 200 mg/kg through gavage administered 1 hr prior to carrageenan-challenge measured after 4 hrs (reference value: 1.1 +/- 0.1 mL); assay type: functional
Serum [30] = assay: Prodrug conversion in carrageenan-induced Wistar rat model assessed as sulfide species in serum at 467 mg/kg through gavage administered 1 hr prior to carrageenan-challenge; assay type: ADME, organism-based; design: dose 467 mg/kg; conditions: in vivo, po; method in brief: as §4
HT-29 [31] = assay: Cell cycle arrest in human HT-29 cells assessed as accumulation at sub G2/M phase at IC50 concentration after 24 hrs by propidium iodide staining-based flow cytometric analysis (reference value: 27.7 +/- 42%); assay type: functional
HT-29 [32] = assay: Cell cycle arrest in human HT-29 cells assessed as accumulation at G0/G1 phase at IC50 concentration after 24 hrs by propidium iodide staining-based flow cytometric analysis (reference value: 40.9 +/- 3.1%); assay type: functional
Rattus norvegicus [33] = assay: Antiinflammatory activity in Wistar rat assessed as inhibition of carrageenan-induced paw volume at 467 mg/kg through gavage administered 1 hr prior to carrageenan-challenge measured after 4 hrs (reference value: 1.1 +/- 0.1 mL; assay type: functional
Jurkat [34] = assay: Ratio of sulindac IC50 to compound IC50 for human Jurkat cells after 24 hrs by MTT assay; assay type: functional
Method in brief: as §5, with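 “Jurkat T cells grown in suspension in RPMI 1640 with 10% FCS. 30,000” for “30,000”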

Rattus norvegicus [35] = assay: Antiinflammatory activity in carrageenan-induced Wistar rat model assessed as inhibition of PGE2 level at 467 mg/kg through gavage administered 1 hr prior to carrageenan-challenge measured after 4 hrs (reference value: 95 +/- 7 pg/mL); assay type: functional
HT-29 [36] = assay: Cell cycle arrest in human HT-29 cells assessed as accumulation at S phase at IC50 concentration after 24 hrs by propidium iodide staining-based flow cytometric analysis (reference value: 31.7 +/- 3.7%); assay type: functional

| Compound | IC50 (HT-29 [1]) [µM] | Activity (HT-29 [2]) [%] | IC50 [3] [µM] | selectivity ratio [5] | growth inhibition (GI) (BXPC-3 [6]) | IC50 [7] [µM] | selectivity ratio [8] | selectivity ratio [9] | growth inhibition (GI) (HT-29 [1]) | Activity (HT-29 [10]) [%] | inhibition (HT-29 [13]) | selectivity ratio [14] | selectivity ratio [15] | selectivity ratio [16] | IC50 [17] [µM] | growth inhibition (GI) (MCF7) | IC50 (MCF7) [µM] | IC50 [19] [µM] | Activity (HT-29 [22]) [%] | IC50 (Jurkat [24]) [nM] | other results |
| --- | --- | --- | --- | --- | --- | --- | --- | --- | --- | --- | --- | --- | --- | --- | --- | --- | --- | --- | --- | --- | --- |
| Oc1ccc(-c2cc(=S)ss2)cc1 | 35 | – | – | – | – | – | – | – | – | – | – | – | – | – | – | – | – | – | – | – | – |
| C[C@H](C(=O)Oc1ccc(-c2cc(=S)ss2)cc1)c1ccc2cc(OC(=O)CCCO[N+](=O)[O-])ccc2c1 | 0.08 | 9.2 | 20 | 70 | Dose-dependent effect | 0.15 | 115 | 70 | Dose-dependent effect | 25.3 | tde | 70 | 147 | 70 | 13.8 | Dose-dependent effect | 0.12 | 22 | 59.2 | 100 | Activity (Rattus norvegicus [4]): 0.15 mL; Ratio IC50 (BXPC-3 [11]): 16000; Stability (Serum [12]): Stable; Activity (Rattus norvegicus [18]): 35 pg/mg; Activity (HT-29 [20]): 19.5%; Activity (HT-29 [21]): 58.2%; inhibition (INH) (HT-29 [23]): 50%; growth inhibition (GI) (Jurkat [24]): Dose-dependent effect; Activity (HT-29 [25]): 31.9%; Activity (HT-29 [26]): 22.3% |
| COc1ccc2cc([C@H](C)C(=O)O)ccc2c1 [NAPROXEN] | 2600 | – | – | – | – | 2450 | – | – | – | – | – | – | – | – | – | – | 2380 | – | – | – | – |
| CC(=O)N[C@H](C(=O)O)C(C)(C)SN=O | 508 | – | – | – | – | – | – | – | – | – | – | – | – | – | – | – | – | – | – | – | – |
| CC1=C(CC(=O)O)c2cc(F)ccc2/C1=C\c1ccc([S+](C)[O-])cc1 (configuration not stated) | 800 | – | – | – | – | 980 | – | – | – | – | – | – | – | – | – | – | 965 | – | – | 699000 | Stability (Serum [27]): Stable; Activity (Rattus norvegicus [28]): 12 pg/mg; Activity (Rattus norvegicus [29]): 0.22 mL |
| CC1=C(CC(=O)Oc2ccc(OC(=O)CCCO[N+](=O)[O-])c(C(=O)Oc3ccc(-c4cc(=S)ss4)cc3)c2)c2cc(F)ccc2/C1=C\c1ccc([S+](C)[O-])cc1 (configuration not stated) | 0.089 | 2.8 | 21.7 | 70 | Dose-dependent effect | 0.12 | 150 | 70 | Dose-dependent effect | 10.1 | tde | 70 | > 200 | 70 | 15.2 | Dose-dependent effect | 0.1 | > 25 | 39.4 | 270 | Stability (Serum [30]): Stable; Activity (HT-29 [31]): 59.8%; Activity (HT-29 [32]): 29.6%; Activity (Rattus norvegicus [33]): 0.21 mL; Ratio IC50 (Jurkat [34]): 2500; Activity (Rattus norvegicus [35]): 29 pg/mg; inhibition (INH) (HT-29 [23]): 50%; Activity (HT-29 [36]): 10.6%; growth inhibition (GI) (Jurkat [24]): Dose-dependent effect; Activity (HT-29 [25]): 23.2% |
